For assay [1], the target named is Mitogen-activated protein kinase 7 (Homo sapiens) (UniProt Q13164). As to the kind of experiment: Inhibition of ERK5 in human MKN74 cells harboring ERK1/2 siRNA assessed as reduction in ERK5 phosphorylation at 1 uM by Western blot analysis. Format: cell-based. An outline of the steps:
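MKN-74 cells were transfected with ERK1/2-specific siRNA or negative-control siRNA, then exposed to compound. ERK1/2, p-ERK1/2, ERK5 and p-ERK5 were read by immunoblotting, with GAPDH as loading control.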

Assay [2] shares this target. As to the kind of experiment: Inhibition of ERK5 (unknown origin) at 1 uM by Z'-Lyte assay relative to control.
The subject of a further assay is HeLa. In words: Antiproliferative activity against human HeLa cells assessed as reduction in cell viability measured after 24 hrs. Format: functional, cell-based.
For assay [3], the target named is Mitogen-activated protein kinase 3 (Homo sapiens) (UniProt P27361). In words: Inhibition of ERK1 (unknown origin) at 1 uM by Z'-Lyte assay relative to control.
For another assay, the system named is MKN-74. In words: Antiproliferative activity against human MKN74 cells assessed as reduction in cell viability measured after 24 hrs. Type of assay: functional, cell-based. The conditions noted are these: MKN-74, 24 h.
Assay [4] concerns the target Mitogen-activated protein kinase 1 (Homo sapiens) (UniProt P28482). In words: Inhibition of ERK2 (unknown origin) at 1 uM by Z'-Lyte assay relative to control.
A further assay relates to HL-60. As to the kind of experiment: Antiproliferative activity against human HL60 cells assessed as reduction in cell viability measured after 24 hrs. Format: functional, cell-based. The conditions noted are these: HL-60, 24 h.

The source made the active and inactive calls. No cut-off for these calls is given here.

Chain of Mitogen-activated protein kinase 3 (Homo sapiens) (P27361 whole entry): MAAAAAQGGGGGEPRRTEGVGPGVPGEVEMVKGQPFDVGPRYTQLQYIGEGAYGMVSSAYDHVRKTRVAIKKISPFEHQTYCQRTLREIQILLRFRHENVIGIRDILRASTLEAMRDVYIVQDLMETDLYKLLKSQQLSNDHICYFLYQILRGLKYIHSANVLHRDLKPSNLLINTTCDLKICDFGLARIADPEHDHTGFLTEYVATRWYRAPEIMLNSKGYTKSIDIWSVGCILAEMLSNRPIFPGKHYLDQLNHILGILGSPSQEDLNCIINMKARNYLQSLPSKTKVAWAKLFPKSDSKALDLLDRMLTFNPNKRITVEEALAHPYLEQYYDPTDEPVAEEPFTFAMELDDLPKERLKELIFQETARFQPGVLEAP
Chain of Mitogen-activated protein kinase 7 (Homo sapiens) (Q13164 2-816 limits assumed): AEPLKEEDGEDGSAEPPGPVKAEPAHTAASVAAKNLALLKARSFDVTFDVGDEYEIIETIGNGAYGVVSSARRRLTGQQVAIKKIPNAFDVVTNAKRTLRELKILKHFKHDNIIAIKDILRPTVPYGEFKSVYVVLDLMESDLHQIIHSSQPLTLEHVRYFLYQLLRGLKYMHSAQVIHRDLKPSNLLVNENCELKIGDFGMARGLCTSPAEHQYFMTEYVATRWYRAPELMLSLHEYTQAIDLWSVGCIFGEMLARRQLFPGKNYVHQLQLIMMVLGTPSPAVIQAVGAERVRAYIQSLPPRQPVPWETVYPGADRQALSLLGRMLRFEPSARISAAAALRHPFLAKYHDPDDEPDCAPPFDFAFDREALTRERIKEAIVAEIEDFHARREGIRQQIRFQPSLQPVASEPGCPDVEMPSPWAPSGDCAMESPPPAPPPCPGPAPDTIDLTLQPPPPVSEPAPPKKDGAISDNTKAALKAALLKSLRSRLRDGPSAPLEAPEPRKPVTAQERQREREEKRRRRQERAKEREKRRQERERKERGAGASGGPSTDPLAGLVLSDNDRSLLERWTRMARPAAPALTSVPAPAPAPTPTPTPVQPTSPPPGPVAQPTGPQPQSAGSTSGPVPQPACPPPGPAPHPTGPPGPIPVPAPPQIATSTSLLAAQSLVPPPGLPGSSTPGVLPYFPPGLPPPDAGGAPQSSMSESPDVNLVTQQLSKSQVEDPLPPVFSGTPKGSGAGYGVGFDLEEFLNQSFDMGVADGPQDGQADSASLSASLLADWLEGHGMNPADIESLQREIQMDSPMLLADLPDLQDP
Chain of Mitogen-activated protein kinase 1 (Homo sapiens) (P28482 whole entry): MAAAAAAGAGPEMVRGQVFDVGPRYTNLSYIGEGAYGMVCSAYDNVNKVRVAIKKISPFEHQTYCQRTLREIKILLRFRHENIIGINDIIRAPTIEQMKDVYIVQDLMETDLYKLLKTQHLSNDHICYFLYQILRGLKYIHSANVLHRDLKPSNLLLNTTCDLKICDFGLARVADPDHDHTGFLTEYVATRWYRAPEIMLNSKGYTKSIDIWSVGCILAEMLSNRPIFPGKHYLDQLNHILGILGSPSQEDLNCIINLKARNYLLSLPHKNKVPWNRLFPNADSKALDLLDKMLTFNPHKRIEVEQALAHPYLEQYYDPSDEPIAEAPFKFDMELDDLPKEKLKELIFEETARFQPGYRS

In the case of `O=C(Nc1ccc2[nH]nc(-c3ccncc3)c2c1)[C@@H]1CCN(CC(=O)N2CCN(c3ccc(-c4ncccn4)cc3)CC2)C1`, the inhibition entry in assay [1] is “inactive”. The inhibition is under 50% in assay [2], 98.8% in assay [3] and 99.2% in assay [4]. The IC50 in the assay on HeLa was over 50 µM; in the assay on MKN-74 it was over 50 µM; in the assay with HL-60 it was 1.06 µM.
Regarding `CCOc1cc(N2CCC(O)CC2)ccc1Nc1ncc2c(n1)N(C)c1ccccc1C(=O)N2C`, in assay [1], the inhibition result is “Active”. Also, the IC50 was over 50 µM in the assay on HeLa, over 50 µM in the assay with MKN-74 and 10.6 µM with HL-60. Also, the inhibition in assay [3] and in assay [4] was under 50% throughout.
In the case of `COc1ccccc1C(=O)Nc1sc2c(c1C(N)=O)CCN(C(=S)Nc1ccccc1Cl)C2`, the inhibition in assay [2] stood at 53.5%; in assay [3], 66.3%; in assay [4], 67.1%. The results for the IC50 in the assay with HeLa, in the assay on MKN-74 and in the assay on HL-60 were over 50 µM, 20.5 µM and 20.8 µM, respectively.
With `NC(=O)c1c(NC(=O)c2ccccc2F)sc2c1CCN(Cc1c(Cl)cccc1Cl)C2`, the inhibition worked out at 21.1% in assay [2], 48.4% in assay [3] and 36.9% in assay [4]. For the same molecule, the IC50 came out at 33 µM with HeLa, 7.43 µM in the assay on MKN-74 and 10.3 µM in the assay on HL-60.
Take `NC(=O)c1c(NC(=O)c2ccccc2F)sc2c1CCN(C(=O)Nc1ccccc1Cl)C2`: the inhibition turned out to be 54.9% in assay [2], 65% in assay [3] and 62.4% in assay [4]. Besides, the IC50 in the assay with HeLa was over 50 µM; in the assay on MKN-74 it was 49.6 µM; in the assay with HL-60 it was 32.7 µM.
With `NC(=O)c1c(NC(=O)c2ccc(C(F)(F)F)cc2)sc2c1CCN(Cc1ccc(Cl)cc1Cl)C2`, the inhibition in assay [2] was determined as 40%; in assay [3], 39.6%; in assay [4], 33.2%. The values for the IC50 with HeLa, with MKN-74 and in the assay with HL-60 were over 50 µM, 10.8 µM and 14.8 µM, respectively.
`Cc1ccc(C(=O)Nc2sc3c(c2C(N)=O)CCN(C(=S)Nc2cc(C(F)(F)F)cc(C(F)(F)F)c2)C3)cc1`: the results for the inhibition in assay [2], in assay [3] and in assay [4] were 70.8%, 77.4% and 80.1%, respectively. The IC50 amounted to 17.1 µM with HeLa, 14.9 µM in the assay with MKN-74 and 11.8 µM with HL-60.
On to `NC(=O)c1c(NC(=O)c2ccccc2Br)sc2c1CCN(C(=S)Nc1ccccc1Br)C2`, for which the values for the inhibition in assay [2], in assay [3] and in assay [4] were 88.4%, 80.9% and 82.1%, respectively. Also, the IC50 in the assay on HeLa stood at 24.7 µM; in the assay on MKN-74, 13.7 µM; in the assay with HL-60 it was 17.6 µM.
As to `NC(=O)c1c(NC(=O)c2ccccc2Cl)sc2c1CCN(C(=O)Nc1cc(C(F)(F)F)cc(C(F)(F)F)c1)C2`, the inhibition in assay [2] was found to be 80.3%; in assay [3], 91%; in assay [4] it was 89.2%. Further, the values for the IC50 in the assay on HeLa, with MKN-74 and with HL-60 were 38.6 µM, 24.3 µM and 26.7 µM, respectively.
Regarding `NC(=O)c1c(NC(=O)c2ccccc2F)sc2c1CCN(Cc1cccc(Cl)c1)C2`, the inhibition worked out at 42.5% in assay [2], 49.3% in assay [3] and 48.8% in assay [4]. For the same molecule, the figures for the IC50 in the assay with HeLa, in the assay on MKN-74 and with HL-60 were 49.5 µM, 23.3 µM and 19.8 µM, respectively.
In the case of `NC(=O)c1c(NC(=O)c2ccccc2)sc2c1CCN(C(=S)Nc1ccccc1)C2`, the values for the inhibition in assay [2], in assay [3] and in assay [4] were 61.4%, 65.8% and 66.3%, respectively. Moreover, the 50% inhibitory concentration (IC50) with HeLa, in the assay on MKN-74 and in the assay on HL-60 was over 50 µM in each case.
With `Cc1ccc(C(=O)Nc2sc3c(c2C(N)=O)CCN(Cc2ccc(Cl)cc2Cl)C3)cc1`, the inhibition in assay [2] was determined as 52.3%; in assay [3], 32.2%; in assay [4] it was 53.7%. The results for the IC50 in the assay on HeLa, with MKN-74 and in the assay on HL-60 were over 50 µM, 25.5 µM and 19.9 µM, respectively.
For the molecule `NC(=O)c1c(NC(=O)c2ccccc2Cl)sc2c1CCN(C(=S)Nc1ccccc1)C2`, the inhibition in assay [2] turned out to be 59.5%; in assay [3], 85.4%; in assay [4] it was 76.5%. Besides, the IC50 with HeLa was found to be 46.7 µM; in the assay with MKN-74, 15.6 µM; in the assay on HL-60 it was 5.94 µM.
On to `NC(=O)c1c(NC(=O)c2ccccc2Br)sc2c1CCN(C(=S)Nc1ccccc1F)C2`, for which the values for the inhibition in assay [2], in assay [3] and in assay [4] were 65.7%, 70.1% and 68.7%, respectively. Also, the half-maximal inhibitory concentration (IC50) with HeLa, with MKN-74 and in the assay on HL-60 was over 50 µM in each case.
Take `Cc1ccccc1NC(=S)N1CCc2c(sc(NC(=O)c3ccccc3C)c2C(N)=O)C1`: the inhibition was determined as 37.1% in assay [2], 48.3% in assay [3] and 43% in assay [4]. For the same molecule, the IC50 with HeLa, in the assay with MKN-74 and in the assay on HL-60 was over 50 µM in each case.
Take `NC(=O)c1c(NC(=O)c2ccc(C(F)(F)F)cc2)sc2c1CCN(C(=O)Nc1ccccc1Cl)C2`: the inhibition came to 62.2% in assay [2], 78.3% in assay [3] and 77.6% in assay [4]. The IC50 in the assay with HeLa is over 50 µM; with MKN-74, 43.9 µM; in the assay with HL-60, over 50 µM.
For `NC(=O)c1c(NC(=O)c2cccc([N+](=O)[O-])c2)sc2c1CCN(C(=O)Nc1ccccc1Cl)C2`, the inhibition came out at 65.7% in assay [2], 71.3% in assay [3] and 60.4% in assay [4]. Besides, the figures for the half-maximal inhibitory concentration (IC50) in the assay on HeLa, in the assay on MKN-74 and with HL-60 were over 50 µM, 22.7 µM and 18.5 µM, respectively.
In the case of `CCCCCC(=O)Nc1sc2c(c1C(N)=O)CCN(C(=S)NCCCC)C2`, the inhibition in assay [2] was 43.3%; in assay [3], 60.5%; in assay [4], 68.5%. The IC50 with HeLa, in the assay with MKN-74 and with HL-60 was over 50 µM in each case.
Turning to `CSc1ccccc1NC(=S)N1CCc2c(sc(NC(=O)c3ccccc3Cl)c2C(N)=O)C1`, the inhibition in assay [2] stood at 52.6%; in assay [3], 69.5%; in assay [4], 64.6%. Further, the IC50 in the assay with HeLa came out at 43.6 µM; in the assay with MKN-74, 13.8 µM; in the assay with HL-60 it was 14.6 µM.
With `NC(=O)c1c(NC(=O)c2ccccc2Br)sc2c1CCN(C(=S)Nc1ccccc1C(F)(F)F)C2`, the inhibition in assay [2] was 78.6%; in assay [3], 79.3%; in assay [4] it was 72.1%. For the same molecule, the results for the IC50 in the assay with HeLa, in the assay with MKN-74 and in the assay with HL-60 were 39.6 µM, 24.3 µM and 27.4 µM, respectively.
For `NC(=O)c1c(NC(=O)c2ccccc2F)sc2c1CCN(C(=S)Nc1cc(C(F)(F)F)cc(C(F)(F)F)c1)C2`, the inhibition is 77.3% in assay [2], 76.6% in assay [3] and 68.6% in assay [4]. Further, the IC50 was determined as 28 µM in the assay on HeLa, 13.3 µM in the assay with MKN-74 and 17.9 µM with HL-60.

These data come from ChEMBL document CHEMBL4342467, “Discovery of a Novel Dual-Target Inhibitor of ERK1 and ERK5 That Induces Regulated Cell Death to Overcome Compensatory Mechanism in Specific Tumor Types” (J Med Chem, 2020).
